We go through 14 compounds from ChEMBL document CHEMBL3745705, “Discovery of Oral VEGFR-2 Inhibitors with Prolonged Ocular Retention That Are Efficacious in Models of Wet Age-Related Macular Degeneration” (J Med Chem, 2015).

In brackets after ≈: the same amount, converted by molar mass.

The species named for series [1] is Mus musculus. Briefly: animal or person. The conditions noted are these: C57BL/6, po, read-out: INH.
In series [2] the test system is Mus musculus. Briefly: Antiangiogenic activity in po dosed C57BL/6 mouse laser-induced choroidal neovascularization assessed as inhibition of neovascular lesion formation administered qd for 6 days measured on day 7 by microscopic analysis. In kind it is functional. The conditions noted are these: C57BL/6, po.
The subject of series [3] is Rattus norvegicus. Nature of the series: Antiangiogenic activity in po dosed Brown Norway rat laser-induced choroidal neovascularization model assessed as inhibition of neovascular lesion formation administered qd for 14 days by microscopic analysis. In kind it is functional. To be noted: 336 h. The method, boiled down: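 Male Brown Norway rats, about 12 weeks old, dosed by oral gavage starting about 1 h before laser. Lesions were made under ketamine/xylazine i.p. (40–80 / 5–10 mg/kg) with 532 nm laser pulses (30 ms, 190 mW, 200 µm spot), about 4 lesions per eye and 10 rats per group. Vessels were labelled with i.v. 2,000 kD FITC dextran, eyes fixed in 4% paraformaldehyde, and CNV area measured blinded.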

The subject of series [4] is Plasma. Nature of the series: Dose normalized AUC (0 to 24 hrs) in Brown Norway rat plasma at 6 mg/kg, po. In kind it is ADME, organism-based. To be noted: in vivo.
The nature of series [5]: Dose normalized AUC (0 to 24 hrs) in Brown Norway rat retina at 6 mg/kg, po. To be noted: in vivo. In kind it is ADME, organism-based.
Series [6] is described as follows: Dose normalized AUC (0 to 24 hrs) in Brown Norway rat posteior eye cup at 6 mg/kg, po. In kind it is ADME, organism-based. The conditions noted are these: in vivo.
Series [7] has as its system Plasma. Nature of the series: Dose normalized Cmax in Brown Norway rat plasma at 6 mg/kg, po. To be noted: in vivo. In kind it is ADME, organism-based.
The nature of series [8]: Dose normalized Cmax in Brown Norway rat retina at 6 mg/kg, po. In kind it is ADME, organism-based. To be noted: in vivo.
Series [9] is described as follows: Dose normalized Cmax in Brown Norway rat posteior eye cup at 6 mg/kg, po. The conditions noted are these: in vivo. In kind it is ADME, organism-based.
The subject of series [10] is Plasma. Briefly: Dose normalized plasma concentration in Brown Norway rat plasma at 6 mg/kg, po measured at 24 hrs by LC-MS/MS analysis. In kind it is ADME, organism-based. To be noted: in vivo.
Series [11] is described as follows: Dose normalized drug uptake in Brown Norway rat retina at 6 mg/kg, po by LC-MS/MS analysis. In kind it is ADME, organism-based. The conditions noted are these: in vivo.
Series [12] concerns Rattus norvegicus. Briefly: AUC (0 to 8 hrs) in Brown Norway rat at 3 mg/kg, po by LC-MS/MS analysis. In kind it is ADME, organism-based. The arrangement: dose 3 mg/kg, time < 8 hr, route oral. The conditions noted are these: in vivo.
The nature of series [13]: Volume of distribution at steady state in Brown Norway rat at 3 mg/kg, po or 1 mg/kg, iv by LC-MS/MS analysis. In kind it is ADME, organism-based. The conditions noted are these: in vivo, read-out: Vdss.
Series [14] in a line: Half life in Brown Norway rat at 3 mg/kg, po or 1 mg/kg, iv by LC-MS/MS analysis. In kind it is ADME, organism-based. The conditions noted are these: in vivo.
A short description of series [15]: Cmax in Brown Norway rat at 3 mg/kg, po or 1 mg/kg, iv by LC-MS/MS analysis. In kind it is ADME, organism-based. The conditions noted are these: in vivo.
Series [16] relates to Rattus norvegicus. Briefly: Oral bioavailability in Brown Norway rat at 3 mg/kg by LC-MS/MS analysis. To be noted: in vivo. In kind it is ADME, organism-based.
The nature of series [17]: Dose normalized drug uptake in Brown Norway rat posteior eye cup at 6 mg/kg, po. In kind it is ADME, organism-based. The conditions noted are these: in vivo.
Series [18] deals with Mast/stem cell growth factor receptor Kit (Homo sapiens, UniProt P10721). Briefly: Inhibition of c-Kit (unknown origin). The method, boiled down:
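Selectivity measured in a 62-kinase panel, with results reported as IC50 (µM).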

Series [19] is described as follows: Aqueous solubility of the compound at pH 6.8. To be noted: aqueous medium.

Sequence of Mast/stem cell growth factor receptor Kit (P10721 whole entry): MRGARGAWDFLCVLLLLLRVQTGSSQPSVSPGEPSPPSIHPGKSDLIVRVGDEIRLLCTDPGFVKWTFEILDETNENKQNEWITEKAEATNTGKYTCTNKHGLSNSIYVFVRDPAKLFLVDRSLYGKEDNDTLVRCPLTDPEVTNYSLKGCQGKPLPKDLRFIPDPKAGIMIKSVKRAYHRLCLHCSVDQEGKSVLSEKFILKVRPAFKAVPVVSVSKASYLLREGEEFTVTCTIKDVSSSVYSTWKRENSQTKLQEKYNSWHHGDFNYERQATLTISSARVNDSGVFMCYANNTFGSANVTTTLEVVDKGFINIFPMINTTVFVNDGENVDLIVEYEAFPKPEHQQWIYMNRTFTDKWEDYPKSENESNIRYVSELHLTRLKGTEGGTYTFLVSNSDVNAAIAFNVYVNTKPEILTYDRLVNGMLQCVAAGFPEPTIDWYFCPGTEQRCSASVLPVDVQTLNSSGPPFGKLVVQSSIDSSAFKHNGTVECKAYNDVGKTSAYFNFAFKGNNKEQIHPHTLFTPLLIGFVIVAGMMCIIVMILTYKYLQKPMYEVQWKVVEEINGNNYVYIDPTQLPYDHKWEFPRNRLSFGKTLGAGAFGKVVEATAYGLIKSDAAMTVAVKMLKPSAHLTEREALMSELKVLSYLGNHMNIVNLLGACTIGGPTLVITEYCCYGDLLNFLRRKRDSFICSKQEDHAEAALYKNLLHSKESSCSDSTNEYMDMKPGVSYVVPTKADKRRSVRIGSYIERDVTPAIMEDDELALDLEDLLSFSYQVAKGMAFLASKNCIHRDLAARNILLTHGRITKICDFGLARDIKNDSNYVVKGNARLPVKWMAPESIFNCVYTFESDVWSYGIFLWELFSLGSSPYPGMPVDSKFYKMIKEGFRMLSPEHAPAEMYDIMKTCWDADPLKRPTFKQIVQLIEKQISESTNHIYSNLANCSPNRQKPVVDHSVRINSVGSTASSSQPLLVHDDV

`C[C@H]1NCc2ncnc(Oc3ccc4c(ccn4C(=O)Nc4cccc(C(F)(F)F)c4)c3)c21`: the inhibition in vivo at 10 mg/kg in [1] came to 0%.
As usually defined, the ED50 is the dose that gives a 50% effect, or the effect in half of the subjects. One may read the AUC as concentration integrated over time. Higher therefore signals high exposure. Usually half-life stands for how long it takes for the measured level to halve. High values mean slow decline, low ones rapid decline. Usually Cmax stands for the highest concentration seen after dosing. A word on the IC50: it is the concentration that gives 50% inhibition. Higher therefore signals a need for much substance. On to `C[C@H]1Cc2c(ncnc2Oc2ccc3c(ccn3C(=O)Nc3cc(C4(C)CC4)n[nH]3)c2)CN1`, for which the figures for the ED50 in series [2] and in [3] were 3.4 mg/kg and 2.9 mg/kg, respectively. Besides, the results for the ED90 in [2] and in [3] were 19.6 mg/kg and 14.6 mg/kg, respectively. Also, the AUC/dose was determined as 598 nM·h/mg/kg in [4], 3215 nM·h/mg/kg in [5] and 22266 nM·h/mg/kg in [6]. For the same compound, the Cmax/dose in series [7] came to 68 nM/mg/kg; in series [8] it was 170 nM/mg/kg; in series [9] it was 1067 nM/mg/kg. The Cp/dose in [10] is on record as 1.6 nM/mg/kg. For the same compound, the Druguptake/dose is given as 122 nM/mg/kg in series [11] and 1067 nM/mg/kg in series [17]. The AUC in series [12] came out at 2.49 µM·h. Besides, the Vd in series [13] worked out at 5.6 L/kg. For the same compound, in series [14], the half-life was 2.3 h. The peak level in series [15] (Cmax) was 514 nM. This compound also displayed a F in [16] of 81%. The compound also registered an IC50 in [18] of 600 nM. Moreover, in series [1], the inhibition in vivo at 10 mg/kg came to 67%.
Turning to `C[C@@H]1Cc2c(ncnc2Oc2ccc3c(ccn3C(=O)Nc3cccc(C(F)(F)F)c3)c2)CN1`, the inhibition in vivo at 10 mg/kg in series [1] came to 58%.
In general, solubility refers to the concentration that dissolves in the medium under given conditions. A higher solubility goes with a readily soluble substance. As to `CC1(c2cc(NC(=O)n3ccc4cc(Oc5ncnc6c5CNC6)ccc43)n[nH]2)CC1`, in series [19], the solubility is 489 µM (≈ 203 µg/mL). Further, the inhibition in vivo at 10 mg/kg in series [1] worked out at 43%.
In the case of `Cc1cncc(NC(=O)n2ccc3cc(Oc4ncnc5c4CCNC5)ccc32)c1`, in series [19], the solubility is 190 µM (≈ 76.1 µg/mL).
Take `CNCc1cc(Oc2ccc3c(ccn3C(=O)Nc3cccc(C(F)(F)F)c3)c2)ncn1`: the concentration in solution in [19] (solubility) was 64 µM (≈ 28.3 µg/mL). Also, in series [1], the inhibition in vivo at 10 mg/kg is 67%.
Consider `CC(C)(C)c1cc(NC(=O)n2ccc3cc(Oc4ncnc5c4CCNC5)ccc32)n[nH]1`, for which the concentration in solution in series [19] (solubility) came to 682 µM (≈ 294 µg/mL). For the same compound, the inhibition in vivo at 10 mg/kg in [1] is 0%.
For `C[C@@H]1NCc2ncnc(Oc3ccc4c(ccn4C(=O)Nc4cccc(C(F)(F)F)c4)c3)c21`, the inhibition in vivo at 10 mg/kg in series [1] is 41%.
With `O=C(Nc1cccc(C(F)(F)F)c1)n1ccc2cc(Oc3ncnc4c3CCNC4)ccc21`, the solubility in [19] turned out to be 84 µM (≈ 38.1 µg/mL). Moreover, in series [1], the inhibition in vivo at 10 mg/kg was 87%.
With `C[C@H]1Cc2c(ncnc2Oc2ccc3c(ccn3C(=O)Nc3cccc(C(F)(F)F)c3)c2)CN1`, in [2], the ED50 was 3.6 mg/kg and the ED90 was determined as 8.5 mg/kg. Further, the inhibition in vivo at 10 mg/kg in [1] came to 96%.
In the case of `CC(C)c1cc(NC(=O)n2ccc3cc(Oc4ncnc5c4CNC5)ccc32)no1`, the solubility in series [19] turned out to be 37 µM (≈ 15 µg/mL). Further, the inhibition in vivo at 10 mg/kg in series [1] stood at 96%.
As for `O=C(Nc1cccc(C(F)(F)F)c1)n1ccc2cc(Oc3ncnc4c3CNC4)ccc21`, in [2], the ED50 was determined as 6.9 mg/kg and the ED90 was found to be 31 mg/kg. Moreover, the inhibition in vivo at 10 mg/kg in series [1] amounted to 68%.
In turn, `CC(C)(C)c1cc(NC(=O)n2ccc3cc(Oc4ncnc5c4CNC5)ccc32)on1` registered a solubility in series [19] of 232 µM (≈ 97.1 µg/mL). Besides, the inhibition in vivo at 10 mg/kg in [1] amounted to 58%.
Take `C[C@H]1Cc2c(ncnc2Oc2ccc3c(ccn3C(=O)Nc3cc(C(C)(C)C)on3)c2)CN1`: the inhibition in vivo at 10 mg/kg in series [1] was 96%.
